Bioassay records deposited in PubChem BioAssay by Broad Institute.
E-selectin induc: induces E-selectin expression in human endothelial cells | AID 686992 | activation, % at 7.58 µM | P16581 | HUVEC E-selectin immunofluorescence imaging; normalized: neutral wells 0, TNF-alpha wells 100 | actives 0.37% (n = 260,000);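 active means mean E-selectin-positive cell signal at least 10% of the positive control, reached in at least 60% of replicates, without over 20% cell loss; inconclusive means no rule given, readout overlaps actives, possibly toxicity-flagged; inactive means the rest, including those meeting only one limit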
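Assay system: HUVEC, human umbilical vein endothelial cells / Amount: 3,000 HUVEC/well / Controls: TNF-alpha positive control, DMSO neutral control / Compound dosing: single concentration / Medium: EGM-2 over gelatin coat / Evaluation: percent E-selectin-positive cells / Signal: immunofluorescence imaging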
FGF22 binding: FGF22 (human) thermal shift binding; Q9HCT0; recombinant FGF22 thermal shift, SYPRO orange fluorescence; percent of sucrose octasulfate shift, DMSO zero; activity (Tm shift, normalised), % at 9.99 µM; actives 1.5% (n = 340,000);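 active means mean Tm shift, scaled 0 neutral to 100 positive control, at about 1.3% or above, every replicate too, limit read from the data; inconclusive means no clear call, values can overlap the other calls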
ERAP1 inh: ERAP1 (human) enzyme inhibition | Q9NZ08 | recombinant ERAP1, Leu-AMC fluorescence, 60 min | inhibition, % at 10.7 µM | actives 0.15% (n = 340,000) | AID 652197;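 active means mean replicate inhibition of at least 30%, or all replicates individually reaching that 30% level; inactive means mean below 30% and not every replicate reaching it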;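 further: 0% = neutral control wells and 100% = L-leucinethiol positive control wells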
DENV2 CPE: inhibitors of DENV2 cytopathic effect. DENV2-infected cells, cytopathic effect rescue, plate reader. CPE inhibition, % at 9.99 µM. actives 1.7% (n = 350,000). AID 651640; in the data active means CPE inhibition above about 20%, passing the limit was not always enough; inconclusive means no clear call, values can overlap the other calls; tested in BHK-21 cells;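 further: 0% = median of neutral control wells and 100% = median of positive control wells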
CFTR F508del cor: correctors of CFTR F508del function in bronchial epithelial cells; actives 0.36% (n = 350,000); AID 720511; CFBE cells, YFP halide quenching; stimulated with forskolin plus potentiator P3; % fluorescence drop versus neutral controls; activity (quench increase), % at 7.58 µM;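 active means mean added fluorescence quench of at least 8% versus neutral control, with both replicates also reaching 8%; inconclusive means only one of the mean or replicate conditions met; inactive means mean below 8% and not both replicates reaching 8%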;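 further: cells transiently co-express mutant CFTR-F508del with the halide-sensitive YFP; corrector assay measuring rescue of mutant channel to the surface after 24 h compound exposure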
Active calls of the source: *; ? = inconclusive; . = no result shown. A selection: hits, their analogues and other compounds. The true share with any hit is near 3.7%.

SMILES	E-selectin induc	FGF22 binding	ERAP1 inh	DENV2 CPE	CFTR F508del cor
O=C(N/N=C\c1ccccn1)c1ccccc1O	.	44*	4	-1	-1
O=C(NCCN1CCOCC1)C(=O)NCC1OCCN1S(=O)(=O)c1ccc(Cl)cc1 (configuration not stated)	0	0	-2	79*	1
CC(C)Cc1nnc(NC(=O)Cc2cccs2)s1	.	43*	5	-3	.
Cc1noc(C)c1NC(=O)Nc1ccc2c(c1)C(=O)N([C@@H](C)CO)C[C@@H](C)[C@@H](CN(C)C(=O)Nc1ccccc1)OCCCC[C@H](C)O2	0	0	-1	0	1
C[C@@H]1CN([C@@H](C)CO)C(=O)c2cccc(NC(=O)NC3CCCCC3)c2O[C@@H]1CN(C)S(=O)(=O)c1ccc(Cl)cc1	0	0	1	16	1
CCOC(=O)c1c(/N=C/C2=C(O)CC(C)(C)CC2=O)sc2c1CCCC2	0	0	0	9	6
O=C(COC(=O)c1ccc2c(c1)OCO2)NC1CCCCC1	.	0	-9	21*	.
O=C(CCl)Nc1ccc(S(=O)(=O)NC2=NCCCCC2)cc1	-2	0	1	60*	3
COc1ccc(CN(C)C[C@@H]2Oc3c(NC(=O)Nc4ccc(OC)cc4)cccc3C(=O)N([C@H](C)CO)C[C@H]2C)cc1	0	0	-1	42*	0
COc1ccc(OC)c(Nc2nc(-c3sc(NC(=O)CC(C)C)nc3C)cs2)c1	0	0	-2	-5	0
COc1cccc(CSc2nnc(C(F)(F)F)n2Cc2ccc(F)cc2)c1	.	0	2	10	0
COc1ccc2nc3ccccc3[n+]([O-])c2c1	0	0	-21	3	-2
C[C@H]1CN([C@@H](C)CO)C(=O)c2cccc(NC(=O)c3cnccn3)c2O[C@@H]1CN(C)Cc1ccc2c(c1)OCO2	-9	0	10	24*	-4
COc1cc(C(=S)N2CCCC2)ccc1OCC(N)=O	.	0	2	1	1
CO[C@@H]1CN(C)C(=O)c2ccc(NS(C)(=O)=O)cc2OC[C@H](C)N(Cc2nccs2)C[C@@H]1C	0	0	-3	72*	3
C=CCN1C(=O)/C(=C2/Sc3ccc(OC)cc3N2C)SC1=Nc1ccccc1	1	43*	-2	-5	-1
C[C@@H]1CN([C@@H](C)CO)S(=O)(=O)c2ccc(C3=CCCC3)cc2O[C@@H]1CN(C)C(=O)c1ccccc1	0	0	-1	10	2
CN1[C@@H]2Cn3c(ccc(-c4ccncc4)c3=O)[C@H]1[C@@H](C(=O)NCC1CCCCC1)[C@@H]2CO	0	.	.	.	-3
COc1cc(NC(=O)[C@@H](Cc2ccccc2)NC(=O)[C@H]2O[C@@H](n3ccc(=O)[nH]c3=O)[C@H](O)[C@@H]2O)cc(OC)c1OC	0	0	-2	43*	5
COc1ccc(S(=O)(=O)Nc2ccc3c(c2)C(=O)N([C@H](C)CO)C[C@@H](C)[C@@H](CN(C)S(=O)(=O)c2cn(C)cn2)OCCCC[C@H](C)O3)cc1	2	-1	0	53*	2
C[C@H]1CCCCO[C@H](CN(C)C(=O)Nc2cccc3ccccc23)[C@@H](C)CN([C@@H](C)CO)C(=O)c2cc(NS(=O)(=O)c3ccc(Cl)cc3)ccc2O1	.	0	2	44*	1
C[C@@H]1CCCCO[C@H](CN(C)C(=O)Nc2ccc(C(F)(F)F)cc2)[C@@H](C)CN([C@@H](C)CO)C(=O)c2cc(NS(=O)(=O)c3cn(C)cn3)ccc2O1	0	0	2	-6	-3
CS/C(=N\S(=O)(=O)c1cccs1)Nc1ccc(F)c(Cl)c1	.	1.3*	1	9	.
C[C@@H]1CN([C@@H](C)CO)C(=O)c2cccc(NS(=O)(=O)c3ccc(Cl)cc3)c2O[C@@H]1CN(C)C(=O)Nc1ccc(C(F)(F)F)cc1	0	.	.	.	.
COc1ccc2c3c(n(C)c2c1)[C@H](CO)N(C(=O)C1CC1)CC31CCN(Cc2cccc(F)c2)CC1	0	.	1	-24	15*
O=C(COC(=O)COc1ccccc1F)NCCc1ccc(F)cc1	0	0	1	16	9.1*
Cc1cc(C)n2c(NC3CCCCC3)c(-c3ccccn3)nc2n1	0	1	1	29*	5
CC(C)NC(=O)N1C[C@@H]2[C@H](c3ccccc31)[C@@H](CO)N2C(=O)c1cccnc1	0	0	2	7	0
